Test results reported in the EternaBench riboswitch data.

Tested on: MS2 coat protein
Test: apparent Kd, MS2 coat protein; higher = weaker binding; RNA-MaP array; FMN 200 µM where present
In short: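 Green signal was scaled to red-channel RNA signal and control-cluster median Fmax, and the apparent Kd was taken as the median of filtered per-cluster binding-curve fits. The binding series used SNAP-549-labelled MS2 coat protein from 0.7 or 1.5 nM, doubling to 3 µM, on designs transcribed by stalled E. coli RNA polymerase on Illumina sequencing-chip clusters. Each series ran without and then with constant ligand in 100 mM Tris-HCl pH 7.5, 80 mM KCl, 4 mM MgCl2, BSA, DTT, yeast tRNA and Tween-20.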

[1] = designed as: ON switch for flavin mononucleotide, no ligand
[2] = ligand present: flavin mononucleotide, designed as: ON switch for flavin mononucleotide
[3] = designed as: OFF switch for flavin mononucleotide, no ligand
[4] = ligand present: flavin mononucleotide, designed as: OFF switch for flavin mononucleotide

Sequence	apparent Kd [1] [µM]	apparent Kd [2] [µM]	apparent Kd [3] [µM]	apparent Kd [4] [µM]
ACAUACUUUCGAGGAUAUCGGUGAUAAAUUUUACGAGAAGGCGAUAAAAGAUAUAAUCUUAUAAACAUGAGGAUCACCCAUGUA	0.0255	0.0239	–	–
AUAAUACAUGAGGAUCACCCAUGUAAUUUAACUUGUAAGAUCAAGGAUAUCAGCUCGAAUAGAGCUGAGAAGGUGAUCACAUGU	0.169	0.295	–	–
UUUUUGUGAGGAUAUUAGUAGUAAAUAAAUAAAAUUACUACUGAGAAGGCACAUGAGGAUCACCCAUGUUCCUC	–	–	0.0336	0.254
CCUGGUUGGUAAGGAUAUCCUACACUGUUCUGACCCGUGCAAGCUACAUGAGGAUCACCCAUGUGGGAGAAGGUGCGUCAACGC	–	–	0.0126	0.0117
UUGGACGUCGUAGGAUAUGUAGGAUAUUCUUACAUGAGGAUCACCCAUGUUGACAUGGAAGAAGGACAGAAGGACGAUGUCCAU	0.0567	0.0072	–	–
UGUUGUAUUACAGGAUAUCUAUUAUUGUUAUUUAGAGAAGGGUAUUCACAUGAGGAUCACCCAUGUAUAUACGAGGAAGUUGUG	0.0547	0.0553	–	–
GGGACUCUAGAAGAGCUGUCGACAUAGGAUAUGAUGUGCGACAUGAGGAUCACCCAUGUAACGAAUUAGAAGGGUGUAGGCAUG	0.228	0.114	–	–
GGGAGACAUGAGGAUCACCCAUGUGAAAACGUGGCAGGAUAUCCAUGGAAACCAUACUGUGGAGAAGGGCCUUGUC	0.0779	0.0405	–	–
ACAAAGUGAGGAUAUGCUUUUAUUUAUUAUUAUUAUUAUUUGCAGAAGGCACAUGAGGAUCACCCAUGUAAGAA	–	–	0.0329	0.0255
UUAUGUAUUGUAGGAUAUCAUAAGUUAUGUAUUAUAAUUGAAAUUUUGUUAUGAGAAGGACAUAUACAUGAGGAUCACCCAUGU	–	–	0.0166	0.014
GGACAUGUCGUUUACAUGAGGAUCACCCAUGUCGAUGGACAUGAGGAUAUCGAUACAAAUUGUAUCGAGAAGGCAUGCAUGUCC	0.0408	0.0185	–	–
GGUCCAACAUGAGGAUAUAGCACCUUAUUGGUGCUAGAAGGCGUGUCGGUAGACAUGAGGAUCACCCAUGUAUUACAAUGGACC	0.14	0.027	–	–
GGUGCCAUGUAGAAGGCAGAUCCGAUUCAGAUCUGAGGAUAUACAUGAGGAUCACCCAUGUAAAGGCACCGCACGAGAGUGCAA	–	–	0.00812	0.00911
UAGCAUUGCCUUUGGUAGUGCUUUACAUGAGGAUCACCCAUGUAGGAUAUGGUAGGCUUUGCUUACCAGAAGGACAUGAUAAUU	–	–	0.0529	0.166
UUAAAUCAUGUAGGAUAUGCAUGGCGAAGCUACGCAGAAGGACAUGAGGAUCACCCAUGUUCGAGCUACCGAGUUCGGUGGCAA	–	–	0.0219	0.122
UAUUAGCUAGGAUAUACAUGAGGAUCACCCAUGUCACGGGUCCACUCGUCCUAUGCGUGUAGAAGGAGCGACCC	–	–	0.0206	0.0224
UGAGCCUCGUGAGGAUAUACAUGAGGAUCACCCAUGUAAUAAAGUGAACGGAGGAAACUCCGAAUGUAGAAGGUACGAGGCUCA	–	–	0.0101	0.0442
UAGGUGUGAGGAUAUGGUAAAGAAAAGAUGAUGAAAGAACUCCAGAAGGCACAUGAGGAUCACCCAUGUAGAUG	–	–	0.0263	0.0545
GGCAAUAACGAGGAUAUCGUAUCGGAAACGAUACGAGAAGGUGUAACAUGAGGAUCACCCAUGUUCCUUAAGCC	–	–	0.0249	0.0266
GCACUGGAUGUAGGAUAUCAGGACGAUAAGUCCUGAGAAGGACAUGAGGAUCACCCAUGUGAAUAAACCAGUGCAAAUAAUAUA	–	–	0.0125	0.0323
GUGAGACAUGAGGAUCACCCAUGUCAGGAUAUGAUACUAUGUACUUCGGUACAUAGUAUCAGAAGGGACAGUGA	–	–	0.0536	0.0667
CUGGUGUUAGGAUAUUCGAGGCUGCCUCGGAGACGAGGGUAGGAGAAGGGACAUGAGGAUCACCCAUGUGCUCC	–	–	0.0344	0.0376
ACUGGGCGCCGACCCAUGUCUAUGGAGGAUAUUACUGCCGGUAUCUCACAUGAGGAUCACCCAUGUAAGAAGGCCAUAAACACC	–	–	0.0195	0.221
AGAUUUGUACAUGAGGAUCACCCAUGUUAAUAGGUGGUUGUCAGAAGGCAUUGAUAGAGUUUUAAUGAGGAUAUGAAUUUACAG	1	0.553	–	–

Sequence	apparent Kd [1] [µM]	apparent Kd [2] [µM]	apparent Kd [3] [µM]	apparent Kd [4] [µM]
UGGUACUAGGGAGGAUAUGGGAAGAUACAUGAGGAUCACCCAUGUUUAAGAAUGCCGAGAGGCAACUAGAAGGCCGUAGUACCU	0.466	0.0203	–	–
UGUAUAUAGGCAGGAUAUACAUGAAUAUAUAUGAUGUAGUAUGAUGUAACAUGAGGAUCACCCAUGUAGAAGGGCCAAUAUAUA	–	–	0.0408	0.135
GAGAAGAAGUUAGGAUAUUGGAUAGGGACGGAAUAAGAAGGAGCAAGACAUGAGGAUCACCCAUGUGUAGAAGAAGAGAUCCUC	–	–	0.52	0.384
GUAGUGUAUGUAGGAUAUGUGAAGCAAAGCUUCACAGAAGGACAUGAGGAUCACCCAUGUAUUACAGUCAGCAAUCUGACUGUU	–	–	0.0398	0.137
UGAGUCUGCUGAGGAUAUUGCUCGUGCGUACAUGAGGAUCACCCAUGUGUCUUGAUCCUCUUCUGCAAGAAGGCAGCUCUCUCU	–	–	0.775	0.444
AAAAAACAUGAGGAUCACCCAUGUGAGGAUAUCGAAAAGUUAAAGAAAAAGACGAAAAUGAGAAGGCGCAAAAA	–	–	0.0473	0.0467
GUUUCACAUGAGGAUCACCCAUGUGAGGAUAUGGAUUCGCUGGCCGUAGCCAGUGGAUCCAGAAGGCGCAUGAU	–	–	0.0357	0.044
ACAUGAGGAUCACCCAUGUAAUAACAUCGGUUAUACGAAAGUGAGGAUAUCGAUCAGGCAUAUUACGAGAAGGCACAAUAGGGA	0.0413	0.0432	–	–
CCGAUGAUAGGACAGGAUAUGACUGUCGUCACAUGAGGAUCACCCAUGUCCCGGCAAUGCCACCGUUAGAAGGGUCCCAUCUCGG	0.0191	0.0163	–	–
UAAGCGCAGGAGAAGGGCACUGGACGCUCGCUACAUGAGGAUCACCCAUGUGCAGGAUAUCCGGCGCCGCCCGCAAACUCGGCG	–	–	0.00514	0.0133
UUAUUAUAUAUAGGAUAUUGAUGUAAUUUAUUUCAAGAAGGAUAUACAUGAGGAUCACCCAUGUUGGAUAGGGUUAGUUUGUUU	0.0866	0.154	–	–
CUCGUGUGAGGAUAUCUAUUCCACGGACGGGAGUCUUGAAGAGAGAAGGCACAUGAGGAUCACCCAUGUAAUAA	–	–	–	0.0337
GGAAUACAUGAGGAUCACCCAUGUAAGGAUAUGCUGAUUAAUUAAUUAUAAUUAUGCAGCAGAAGGUACAAAGG	–	–	0.0859	0.104
AAGCGAGGGACAGGAUAUGCGGCGGAACUCGCCGCAGAAGGGUCGACAUGAGGAUCACCCAUGUCCUUACGCUCCAAGUAGAGG	0.181	0.451	–	–
UGGAUCAUCGGAGGAUAUCAUGUGUAAACAUGAGGAUCACCCAUGUCGUACGAGAGUACGGAGAUUGAGAAGGCCGAUGAUCCU	0.0854	0.0164	–	–
CGUAGGAUCCAGAAGGCAUGAACAUGAGGAUCACCCAUGUCAAAAGACAUGAGGAUAUGGAUCCUACGAAAAGUGCGAAAGCAC	0.019	0.00555	–	–
AAGUUUGUACGAGGAUAUCAGUUGUAUCUAAAUUCAACAUGAGGAUCACCCAUGUUGCAAUAGGGUGAGAAGGCGUGUGGGCAA	0.0446	0.0379	–	–
GCUGGGUCAGGAUAUACGAGAUCGAAAGAUCGAAGAUCCGUACAUGAGGAUCACCCAUGUAGAAGGGACUGGGC	–	–	0.0214	0.0447
CUUUUGUGAGGAUAUCAGGUGUGCUAGCGUACUGGUACAUCUGAGAAGGCACAUGAGGAUCACCCAUGUUUCUU	–	–	0.0329	0.0755
GGAGCCGGCACCGAGGAUAUUCAUAUUAAAACAUGAGGAUCACCCAUGUAGAGCGAAAGCUCUUGGGAGAAGGCGGAUCGGCUCG	0.73	0.0465	–	–
AAAAAGUGAGGAUAUACGCUGUGGAGUAGACACAACCAGUCGUAGAAGGCACAUGAGGAUCACCCAUGUUCAAA	–	–	0.0272	0.0301
UGAUCGAAAGAUCAUAGAUUCUGCUAGGAUAUGCAGAAGUUUCGAUUUACAUGAGGAUCACCCAUGUAGAAGGAGUAGAGUCUA	–	–	0.00612	0.00654
GUGGUGCAUAUACGUGGAUGUACAUGAGGAUCACCCAUGUAAGAGGAUAUGCGGAUACUAGCUCAGCAGAAGGCUUACAAAUGA	–	–	0.0303	0.24
CAUCCGGCAGGAUAUACAUGAGGAUCACCCAUGUCAGAAAGCAAAUUGUGCGACUCAGGUAGAAGGGUUGGACU	–	–	0.0289	0.0342
